The source made the active and inactive calls. The calls are words filed in the database; no cut-off is given here.
How the values were obtained:
[1] = Toxicity in rat assessed as increase in food intake at 10 mg/kg, po administered for 14 days; format: organism-based; settings: in vivo, 336 h, time 14 day
How it was run: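 Two-week repeat-dose toxicity study in rats. Oral dosing in 0.5% methylcellulose at 3, 10, 30 (males)/15 (females) mg/kg, N=4/sex/dose. Food intake, body weight gain and histopathology were assessed.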

[2] = fCmax in dog at 3 mg/kg, po using spray-dried dispersion formulation; format: ADME, organism-based, Canis lupus familiaris; settings: in vivo
[3] = target: T1, Muscarinic acetylcholine receptor M2 (Homo sapiens, UniProt P08172); test: Agonist activity at human recombinant muscarinic M2 receptor stably expressed in HEK cells assessed as increase in cAMP accumulation up to 10 uM measured after 10 mins by GloSensor cAMP Assay; format: cell-based
T1 sequence (P08172 whole entry): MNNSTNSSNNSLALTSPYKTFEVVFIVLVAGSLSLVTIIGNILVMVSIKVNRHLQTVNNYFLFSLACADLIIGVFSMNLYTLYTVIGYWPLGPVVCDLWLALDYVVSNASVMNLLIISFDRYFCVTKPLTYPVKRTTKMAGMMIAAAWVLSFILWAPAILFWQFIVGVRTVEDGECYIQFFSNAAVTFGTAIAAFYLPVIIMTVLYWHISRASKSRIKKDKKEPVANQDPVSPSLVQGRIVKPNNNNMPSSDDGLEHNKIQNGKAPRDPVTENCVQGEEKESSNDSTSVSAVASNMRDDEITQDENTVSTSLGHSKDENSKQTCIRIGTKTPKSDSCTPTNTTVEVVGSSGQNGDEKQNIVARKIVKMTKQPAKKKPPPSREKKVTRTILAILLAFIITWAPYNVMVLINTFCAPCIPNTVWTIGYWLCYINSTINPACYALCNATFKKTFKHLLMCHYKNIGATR

[4] = Partial agonist activity at muscarinic M2/M3 receptor in Hartley guinea pig ileum assessed as stimulation of contraction in presence of mAChR antagonist atropine; format: tissue-based, Cavia porcellus
How it was run: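 Agonist mode used a guinea pig ileum tissue bath with the compound applied alone. Concentration–response curves were run with or without the non-selective muscarinic antagonist atropine. Contraction was expressed relative to the maximal carbachol response.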

[5] = Fraction unbound in Wistar Han rat plasma; format: ADME
[6] = Toxicity in dog assessed as induction of watery feces at 5 mg/kg, po using spray-dried dispersion formulation; format: organism-based, Canis lupus familiaris; settings: in vivo
[7] = fCmax in dog at 1 mg/kg, po measured after 4 hrs using spray-dried dispersion formulation; format: ADME, organism-based, Canis lupus familiaris; settings: in vivo
How it was run: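 Dogs from the crossover cardiovascular telemetry study (N=4), dosed orally at 0.3, 1 and 3 mg/kg; unbound Cmax extrapolated from 4 h post-dose in-life plasma samples.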

[8] = fAUC (0 to 24 hrs) in dog at 3 mg/kg, po using spray-dried dispersion formulation; format: ADME, organism-based, Canis lupus familiaris; settings: in vivo
[9] = target: T2, Muscarinic acetylcholine receptor M1 (Homo sapiens, UniProt P11229); test: Agonist activity at muscarinic M1 receptor (unknown origin) expressed in CHO cells assessed as accumulation of inositol phosphate measured after 30 mins by HTRF assay; format: functional, cell-based
T2 sequence (P11229 whole entry): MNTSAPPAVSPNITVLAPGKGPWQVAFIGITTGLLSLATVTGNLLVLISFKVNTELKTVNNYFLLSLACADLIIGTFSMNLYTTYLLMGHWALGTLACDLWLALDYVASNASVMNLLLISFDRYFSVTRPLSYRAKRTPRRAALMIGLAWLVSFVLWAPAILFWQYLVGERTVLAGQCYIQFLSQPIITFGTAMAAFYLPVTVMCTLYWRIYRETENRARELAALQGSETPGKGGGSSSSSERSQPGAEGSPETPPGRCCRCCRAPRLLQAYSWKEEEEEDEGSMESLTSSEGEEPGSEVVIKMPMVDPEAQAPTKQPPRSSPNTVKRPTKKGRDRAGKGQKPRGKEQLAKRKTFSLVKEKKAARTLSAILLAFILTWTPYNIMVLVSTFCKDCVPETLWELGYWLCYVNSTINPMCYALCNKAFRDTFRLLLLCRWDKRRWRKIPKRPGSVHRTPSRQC

[10] = Half life in dog at 0.5 mg/kg, po or 0.1 mg/kg, iv; format: ADME, organism-based, Canis lupus familiaris; settings: in vivo
[11] = Ratio of fAUC in rat brain to plasma; format: ADME, cell-free; settings: brain and plasma, read-out: Ratio AUC
[12] = Unbound plasma concentration in amphetamine-induced C57BL/6J mouse model of hyperlocomotion at 1 mg/kg, sc measured after 1 hr; format: ADME, organism-based; settings: in vivo
How it was run: (§1)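 Satellite PK animals from the mouse aLMA study, N=2/dose. Dosed subcutaneously with a solution in 5/15/80 DMSO/Solutol/water. Plasma and brain were sampled at T = 1 h.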

[13] = Unbound plasma concentration in CD-1 mouse at 3.2 mg/kg, sc measured after 2 hrs by LC-MS/MS analysis; format: ADME, organism-based; settings: in vivo
Mus musculus = test: Reversal of amphetamine-induced hyperlocomotion in C57BL/6J mouse at 1 mg/kg, sc incubated for 30 mins followed by addition of amphetamine measured after 90 mins; format: functional, organism-based; settings: time 120.0 min
How it was run: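 The compound was given sc as a solution in 5/15/80 DMSO/Solutol/water, and amphetamine-induced locomotor activity was compared with vehicle. Plasma and brain exposure came from a satellite group (N=2/dose) sampled at 1 h after the same dosing.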

[14] = Ratio of AUC in dog brain to fAUC in dog plasma; format: ADME, cell-free, Canis lupus familiaris; settings: in vivo
[15] = Toxicity in dog assessed as emesis at 15 mg/kg, po using spray-dried dispersion formulation; format: organism-based, Canis lupus familiaris; settings: in vivo
How it was run: (§2)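 Dogs received single escalating oral doses as a spray-dried dispersion (10% drug loading with HPMCAS-M). The dispersion was suspended in 0.5 wt% methylcellulose/0.5 wt% HPMCAS in 20 mM tris buffer, pH 7.4. One dog per sex per dose was used, and clinical signs were recorded.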

[16] = Toxicity in dog assessed as ataxia at 45 mg/kg, po using spray-dried dispersion formulation measured after 45 mins; format: organism-based, Canis lupus familiaris; settings: in vivo, 0.75 h; how it was run: as §2
[17] = Toxicity in dog assessed as induction of loose stool at 0.3 mg/kg, po using spray-dried dispersion formulation; format: organism-based, Canis lupus familiaris; settings: in vivo
[18] = Unbound brain concentration in scopolamine-induced Wistar rat model at 1 mg/kg, po measured after 1 hr; format: ADME, organism-based; settings: in vivo
[19] = Toxicity in male Beagle dog assessed as decrease in QTc interval at 3 mg/kg, po administered as single dose observed upto 9 hrs post last dose by telemetry; format: organism-based, Canis lupus familiaris; settings: in vivo
How it was run: (§3)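 Crossover telemetry study in dogs at three oral doses (0.3, 1 and 3 mg/kg), N=4. Endpoints were blood pressure, maximum systolic left ventricular pressure, LV +dP/dt max, activity, heart rate, and RR, QT and QTc intervals, followed up to 9 h post dose.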

[20] = Toxicity in dog assessed as side-to-side head movements at 45 mg/kg, po using spray-dried dispersion formulation measured after 45 mins; format: organism-based, Canis lupus familiaris; settings: in vivo, 0.75 h
[21] = Toxicity in male Beagle dog assessed as increase in maximum systolic left ventricular pressure at 1 mg/kg, po observed upto 9 hrs post last dose by telemetry; format: organism-based, Canis lupus familiaris; settings: in vivo; how it was run: as §3
[22] = Fraction unbound in C57BL/6 mouse plasma; format: ADME, cell-free
[23] = Toxicity in male Beagle dog assessed as decrease in QT interval at 3 mg/kg, po administered as single dose observed upto 9 hrs post last dose by telemetry; format: organism-based, Canis lupus familiaris; settings: in vivo; how it was run: as §3
[24] = Unbound brain concentration in amphetamine-induced C57BL/6J mouse model of hyperlocomotion at 1 mg/kg, sc measured after 1 hr; format: ADME, organism-based; settings: in vivo; how it was run: as §1

In the case of Cc1cnc(C(=O)N[C@H]2CCOC[C@@H]2O)cc1Cc1ccc(-c2cscn2)cc1, the Activity [1] is reported as “Non-Toxic”, the fCmax [2] is reported as 568 nM and the Activity [3] is reported as “Not Active”. The Activity [4] was “Not Active”, the Fu [5] was 4.3% and the Activity [6] was “Toxic”. It also gave a fCmax [7] of 169 nM, a fAUC [8] of 5.242 µM·h and an EC50 [9] of no less than 9.2 µM. The half-life [10] was 310 min, the Kp uu [11] was 0.34 and the “Cp(f)” value [12] was 76.1 nM. The “Cp(f)” value [13] was 176 nM, the Activity (Mus musculus) was “Active” and the “Ratio AUC” value [14] was 0.6. For the same molecule, the Activity [15] was “Toxic”, the Activity [16] was “Toxic” and the Activity [17] was “Toxic”. For the same molecule, the “Drug uptake(free)” value [18] was 6.7 nM, the Activity [19] was “Toxic” and the Activity [20] was “Toxic”. For the same molecule, the Activity [21] was 8 mmHg, the Fu [22] was 2.9% and the Activity [23] was “Toxic”. The “Drug uptake(free)” value [24] was 18.5 nM.

Reference: ChEMBL document CHEMBL4715734, “Discovery of the Potent and Selective M1 PAM-Agonist N-[(3R,4S)-3-Hydroxytetrahydro-2H-pyran-4-yl]-5-methyl-4-[4-(1,3-thiazol-4-yl)benzyl]pyridine-2-carboxamide (PF-06767832): Evaluation of Efficacy and Cholinergic Side Effects” (J Med Chem, 2016)
